# Compound activity (PubChem BioAssay)
# RAD54 inh – inhibitors of human RAD54 branch migration. Q92698. RAD54 Holliday junction branch migration, FAM/BHQ fluorescence. inhibition, % at 10.4 µM. hit rate 0.14% among 360,000. AID 602329;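 active = mean normalized replicate activity at least 40 and at least half of replicates scoring 40 or more; inconclusive = only one of the two criteria met; inactive = mean below 40 and under half of replicates reaching 40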;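 note: 0% = median of neutral control wells and 100% = median of positive control wells; inhibitors cause a drop in the FAM fluorescence signal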
# Target sequence (Q92698 whole entry, looked up): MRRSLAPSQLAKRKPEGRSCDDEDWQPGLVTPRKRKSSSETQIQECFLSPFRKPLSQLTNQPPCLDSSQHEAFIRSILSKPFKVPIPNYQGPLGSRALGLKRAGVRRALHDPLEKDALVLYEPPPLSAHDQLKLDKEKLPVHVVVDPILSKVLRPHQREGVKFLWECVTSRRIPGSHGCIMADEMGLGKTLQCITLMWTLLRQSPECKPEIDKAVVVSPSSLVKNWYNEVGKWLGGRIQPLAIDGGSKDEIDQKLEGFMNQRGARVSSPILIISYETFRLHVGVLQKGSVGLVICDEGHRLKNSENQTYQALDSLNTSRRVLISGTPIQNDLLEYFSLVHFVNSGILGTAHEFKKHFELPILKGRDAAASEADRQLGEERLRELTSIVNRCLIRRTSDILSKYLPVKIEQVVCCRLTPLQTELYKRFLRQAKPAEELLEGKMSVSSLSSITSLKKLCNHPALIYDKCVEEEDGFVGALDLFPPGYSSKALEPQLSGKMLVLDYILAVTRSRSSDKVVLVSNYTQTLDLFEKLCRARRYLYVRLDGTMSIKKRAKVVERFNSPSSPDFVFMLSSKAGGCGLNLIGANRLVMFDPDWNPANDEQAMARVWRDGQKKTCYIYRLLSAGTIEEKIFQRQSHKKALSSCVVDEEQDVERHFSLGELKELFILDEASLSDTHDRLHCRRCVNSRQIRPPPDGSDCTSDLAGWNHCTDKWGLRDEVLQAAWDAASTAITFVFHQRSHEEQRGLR
# S100A4 inh HTS – S100A4-myosin IIA interaction inhibition. P26447. S100A4/TAMRA-MyoIIA peptide fluorescence polarization. inhibition, % at 10.7 µM. hit rate 0.14% among 360,000. AID 652163;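 active = mean inhibition of at least 70% across replicates, with every replicate also reaching that level; inconclusive = mean inhibition reaches 70% but some replicates fall short; inactive = mean inhibition below 70%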
#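 System – human S100A4 monomer protein, biochemical binding assay · Buffer or medium – Calcium-containing HEPES buffer, pH 7.2 · Timing – 5 min between mix addition and reading · Also added – TAMRA-labelled myosin IIA heavy-chain peptide probe, 5 nM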
# INS-1E GSIS act – GLuc luminescence reporter in INS-1E cells, primary screen for activators of glucose-dependent secretion of insulin; activation, % at 16.6 µM; AID 743287; INS-1E GLuc reporter insulin secretion, 2-3 h; hit rate 0.61% among 370,000;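 active = lowest replicate activation of at least 40%, so every replicate reaches that level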;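 note: 0% = median of neutral control wells and 100% = median of IBMX positive control wells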
# MLL AF4-AF9 inh – MLL-AF4/AF9 protein interaction inhibition; inhibition, % at 10 µM; hit rate 0.47% among 350,000; AlphaScreen, biotin-AF4 peptide binding to FLAG-AF9; AID 651704;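 active = every replicate reaching a set inhibition limit, whatever the replicate mean, cut at about 25% in these data; inconclusive = mean inhibition reaches that limit but some replicates miss it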;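 note: 0% = plate neutral control median and 100% = total signal loss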
# RAD52 inh – blocks human RAD52 DNA annealing; AID 651710; recombinant RAD52 DNA annealing, FRET fluorescence; hit rate 0.46% among 360,000; inhibition, % at 18.7 µM; P43351;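 active = every replicate showing at least 50% inhibition; inconclusive = mean inhibition at least 50% but not in every replicate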
# Numbers without * were called inactive; i = inactive; ? = inconclusive; . = no result given; + = active, no number; ! = not active in a repeat. Most compounds without a hit are left out; they make up all but 1.3% or so of the library.
SMILES,RAD54 inh,S100A4 inh HTS,INS-1E GSIS act,MLL AF4-AF9 inh,RAD52 inh
CCNc1ccc(C(=O)OCC(=O)NCc2ccccc2Cl)cc1[N+](=O)[O-],.,.,58.8*,.,.
CCOC(=O)c1ccc(Nc2ncnc3ccc(C)cc23)cc1,8.3,.,85.2*,.,.
CC(C)CSc1nc2c(c(=O)[nH]c(=O)n2C)n1CCc1ccccc1,-2.3,.,71.3*,.,.
COc1cc(CN(C)c2ccc(S(=O)(=O)N3CCCC3)cn2)ccc1OC(F)F,-5.7,-0.1,44.3*,4.5,-2.2
CN1c2ccc(-c3ccccc3)cc2[C@@H]2[C@@H](CCN2C(=O)c2cccc(F)c2)[C@@H]1CO,-9.4,130.2*,-35.9,1.5,14.8
CCc1c(C)sc(NC(=O)c2cc(-c3ccc(OC)c(OC)c3)on2)c1C#N,.,.,80.4*,.,.
COc1cccc(-c2ccc(C3[C@@H]4CN(C(=O)Nc5ccc(F)cc5)C[C@H]3N4)cc2)c1 (some centres undefined),.,-13.1,-5.3,7.6,41.2
O=C(C[C@H]1C[C@H]2c3cc(NC(=O)Nc4ccccc4F)ccc3O[C@H]2[C@@H](CO)O1)NCCc1ccccc1,6.6,1.2,5.0,-3.9,7.2
C#CC[N+](C)(C)CCCCCCCCCC,-15.0,9.8,.,-6.2,8.2
CCN(CC)CCN(C(=O)c1ccc(C(=O)c2ccccc2)cc1)c1nc2cc3c(cc2s1)OCO3,-1.4,2.1,-28.7,3.3,-13.3
C[C@@H]1CN([C@H](C)CO)C(=O)c2cc(NS(=O)(=O)c3ccc(F)cc3)ccc2O[C@@H](C)CCCCO[C@@H]1CN(C)C(=O)NC1CCCCC1,-0.7,120.0*,-31.0,-3.7,-2.4
Cc1nn(-c2ccccc2)c(Cl)c1/C=C1\SC(=S)N(C)C1=O,-2.4,.,3.9,.,.
CN1CCSc2ccc(C(=O)Nc3cccc(F)c3)cc21,.,-3.1,66.8*,-6.6,-11.1
CN(C)CC/C=C1/c2ccccc2Sc2ccc(Cl)cc21,9.4,-2.5,1.1,26.9*!,41.4
O=[N+]([O-])c1ccc(-c2cc(-c3ccc(Cl)cc3)n[nH]2)cc1,6.8,.,70.7*,.,.
C#CCOCCOCCOCCNc1nc(N2CCN(C(=O)[C@H]([C@@H](C)CC)n3cc([C@@H](N)CC(C)C)nn3)CC2)nc(N2CCN(C(=O)[C@H](CCCCN)n3cc([C@@H](N)C(C)CC)nn3)CC2)n1 (some centres undefined),7.5,.,.,.,.
COc1ccc(S(=O)(=O)Nc2ccc3c(c2)CC(=O)N([C@@H](C)CO)C[C@@H](C)[C@H](CN(C)C(=O)NC(C)C)O3)cc1,-1.8,1.5,15.6,-3.7,0.9
O=C1C2CCCCN2C(=O)N1CCCN1CCN(c2ccc(F)cc2)CC1 (centres undefined),-27.8,-4.3,3.0,-1.2,-1.7
CCC(=O)Nc1ccc2c(c1)C(=O)N(C)C[C@H](OC)[C@@H](C)CN(C(=O)c1ccccn1)[C@H](C)CO2,-2.2,4.4,8.2,31.7*,-1.9
Clc1ccc(-c2cc(CN3CCOCC3)no2)cc1,3.2,-0.7,147.1*,0.1,-1.9
CCOc1cccc(-c2csc(C3COc4ccccc4O3)n2)c1 (centres undefined),.,.,126.3*,.,.
CN(C)C(=O)C[C@@H]1CC[C@H]2[C@H](COc3ccc(NC(=O)C4CCCCC4)cc3C(=O)N2C)O1,-0.9,-4.6,8.1,-3.0,4.7
O=C(Oc1ccc(/C=N/NC(=O)c2ccccn2)cc1)c1cccc(Br)c1,0.0,-0.9,43.9*,-5.5,-8.6
CNC[C@@H]1Oc2c(NC(=O)c3nc4ccccc4s3)cccc2C(=O)N([C@@H](C)CO)C[C@@H]1C,3.5,-0.6,-4.0,2.2,2.6
C[C@@H]1CN([C@@H](C)CO)C(=O)Cc2cc(NC(=O)CCCN(C)C)ccc2O[C@@H]1CN(C)Cc1ccc(Oc2ccccc2)cc1,.,-1.4,-1.0,28.5*,39.1
SMILES,RAD54 inh,S100A4 inh HTS,INS-1E GSIS act,MLL AF4-AF9 inh,RAD52 inh
COCC(=O)N1[C@H](CO)[C@H]2c3ccccc3N(C(=O)Nc3cc(F)ccc3F)C[C@H]21,-1.3,3.8,-4.1,-2.1,-0.9
O=S(=O)(c1ccccc1F)N1[C@@H]2CNC[C@H]1C2c1ccc(-c2cccnc2)cc1 (some centres undefined),.,5.7,-13.0,-2.0,8.5
CC(C)(C)[C@H](N)C(=O)N[C@H]1CCC2C3CC=C4C[C@@H](O)CC[C@]4(C)C3CC[C@@]21C (some centres undefined),.,4.6,202.5*,2.6,-4.7
CC(C)(C)OC(=O)C[C@H]1C/C=C\C[C@H](CC(=O)N[C@H](CO)Cc2ccccc2)C(=O)N[C@H](Cc2ccccc2)COC1=O,-1.2,108.4*,-3.8,-0.7,-5.7
CCN(CC)c1nc(N)c([N+](=O)[O-])c(NCCO)n1,.,-1.0,84.6*,-1.3,-1.9
C[C@@H]1CN([C@@H](C)CO)S(=O)(=O)c2ccc(-c3cccnc3)cc2O[C@H]1CN(C)C(=O)CC1CC1,2.5,-6.1,-4.6,0.9,10.6
N#Cc1cccc(CN2CCC(=O)N([C@H](CO)Cc3ccccc3)CC2)c1,3.3,1.6,-8.2,44.3*,-11.4
O=C(Nc1cc(F)ccc1F)N1CCCCN2[C@@H](CO)[C@@H](c3ccc(-c4ccccc4)cc3)[C@@H]2C1,3.0,-4.5,-19.8,8.6,-0.1
CC(C)NC(=O)Nc1ccc2c(c1)C(=O)N([C@@H](C)CO)C[C@@H](C)[C@@H](CN(C)Cc1ccc(C(F)(F)F)cc1)OCCCC[C@@H](C)O2,2.8,4.0,-16.6,1.2,16.7
Cc1cccc(C2c3[nH]c4ccccc4c3CCN2Cc2cccn2-c2ncccn2)c1 (centres undefined),.,-5.5,-11.1,31.0*,11.4
CC(C)NC(=O)N1[C@@H](CO)[C@@H](c2ccccc2)C12CN(C(=O)Cc1cccnc1)C2,.,125.2*,1.2,-8.3,3.8
O=C(N[C@H]1CC[C@@H](CCn2cc(C3CC3)nn2)O[C@H]1CO)c1cccnc1,7.2,-1.1,6.6,-1.2,-41.2
CO[C@H]1CN(C)C(=O)c2cc(NC(=O)c3cccc(F)c3)ccc2OC[C@@H](C)NC[C@@H]1C,-14.9,0.6,12.4,-11.4,3.7
CC(C)C#Cc1cnc2c(c1)C(=O)N([C@H](C)CO)C[C@H](C)[C@@H](CN(C)C(=O)Cc1ccccn1)O2,-3.3,-2.2,3.6,-11.7,4.9
CN1CCCCC(NC(=O)CCl)C1=O (centres undefined),.,1.0,.,.,-31.0
O=C(C[C@@H]1C=C[C@H](NC(=O)c2cnccn2)[C@H](CO)O1)NCc1ccccc1F,-3.0,-8.1,6.6,-1.3,2.9
CC(C)NC(=O)Nc1ccc2c(c1)C(=O)N([C@H](C)CO)C[C@H](C)[C@@H](CN(C)C(=O)C1CCCCC1)OCCCC[C@H](C)O2,-1.8,-11.3,-15.4,-1.8,-12.8
O=C(O)c1ccccc1-c1c2cc(I)c(=O)c(I)c-2oc2c(I)c(O)c(I)cc12,-425.4,+,-18.5,-2.2,i
C[C@@H]1CN([C@H](C)CO)C(=O)c2cc(NC(=O)Nc3ccc(F)cc3)ccc2O[C@@H](C)CCCCO[C@@H]1CN(C)Cc1ccc(C(=O)O)cc1,1.4,0.8,4.3,0.7,26.9
CN(C)CCCn1cnc2c(c1=N)C(c1ccccc1)c1ccc3ccccc3c1O2 (centres undefined),32.8,-4.1,0.4,18.0,76.2*
COc1ccc(C(CCN2CCCC(C)C2)c2c(OC)cc(OC)c3c(-c4ccccc4)cc(=O)oc23)cc1 (centres undefined),9.4,-12.4,12.6,27.3*,1.8
